ChEMBL document CHEMBL3351385, “Synthesis and preliminary mechanistic evaluation of 5-(p-tolyl)-1-(quinolin-2-yl)pyrazole-3-carboxylic acid amides with potent antiproliferative activity on human cancer cell lines” (Eur J Med Chem, 2014)

Assays:
[1] = molecular target: CDK9/cyclin T1 (Homo sapiens) (UniProt O60563+P50750); assay: Inhibition of CDK9/Cyclin-T1 (unknown origin) assessed as remaining enzyme activity at 10 uM by radioactive [33P]-ATP filter binding assay; assay type: protein-complex assay
Method in brief: (§1)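 A single 10 µM concentration was tested across a 140-kinase panel. Activity was measured by a radioactive 33P-ATP filter-binding assay run at the International Center for Kinase Profiling, University of Dundee.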

[2] = molecular target: TGF-beta receptor type-1 (Homo sapiens) (UniProt P36897); assay: Inhibition of TGFBR1 (unknown origin) assessed as remaining enzyme activity at 10 uM by radioactive [33P]-ATP filter binding assay
[3] = molecular target: Mitogen-activated protein kinase 10 (Homo sapiens) (UniProt P53779); assay: Inhibition of JNK3 (unknown origin) assessed as remaining enzyme activity at 10 uM by radioactive [33P]-ATP filter binding assay
[4] = molecular target: Homeodomain-interacting protein kinase 3 (Homo sapiens) (UniProt Q9H422); assay: Inhibition of HIPK3 (unknown origin) assessed as remaining enzyme activity at 10 uM by radioactive [33P]-ATP filter binding assay
[5] = molecular target: Receptor tyrosine-protein kinase erbB-4 (Homo sapiens) (UniProt Q15303); assay: Inhibition of HER4 (unknown origin) assessed as remaining enzyme activity at 10 uM by radioactive [33P]-ATP filter binding assay
[6] = molecular target: Tyrosine-protein kinase CSK (Homo sapiens) (UniProt P41240); assay: Inhibition of CSK (unknown origin) assessed as remaining enzyme activity at 10 uM by radioactive [33P]-ATP filter binding assay; method in brief: as §1
[7] = molecular target: Ribosomal protein S6 kinase alpha-5 (Homo sapiens) (UniProt O75582); assay: Inhibition of MSK1 (unknown origin) assessed as remaining enzyme activity at 10 uM by radioactive [33P]-ATP filter binding assay
[8] = molecular target: Dual specificity tyrosine-phosphorylation-regulated kinase 1A (Homo sapiens) (UniProt Q13627); assay: Inhibition of DYRK1A (unknown origin) assessed as remaining enzyme activity at 10 uM by radioactive [33P]-ATP filter binding assay; method in brief: as §1
[9] = molecular target: Dual specificity tyrosine-phosphorylation-regulated kinase 2 (Homo sapiens) (UniProt Q92630); assay: Inhibition of DYRK2 (unknown origin) assessed as remaining enzyme activity at 10 uM by radioactive [33P]-ATP filter binding assay; method in brief: as §1
[10] = molecular target: Tau-tubulin kinase 2 (Homo sapiens) (UniProt Q6IQ55); assay: Inhibition of TTBK2 (unknown origin) assessed as remaining enzyme activity at 10 uM by radioactive [33P]-ATP filter binding assay
[11] = Induction of cell cycle arrest in human HuH7 cells assessed as accumulation at G2/M phase at cytotoxic IC50 level after 48 hrs by propidium iodide staining based FACS method; assay type: functional, Huh-7
Method in brief: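 Huh7 cells were seeded at 150,000–300,000 per 100-mm dish and left 24 h. […] Cells were stained with a propidium iodide-containing cell cycle reagent, and subG1, G0/G1, S and G2/M fractions were scored by flow cytometry.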

[12] = molecular target: Calcium/calmodulin-dependent protein kinase type 1 (Homo sapiens) (UniProt Q14012); assay: Inhibition of CAMK1 (unknown origin) assessed as remaining enzyme activity at 10 uM by radioactive [33P]-ATP filter binding assay; method in brief: as §1
[13] = molecular target: Insulin receptor-related protein (Homo sapiens) (UniProt P14616); assay: Inhibition of IRR (unknown origin) assessed as remaining enzyme activity at 10 uM by radioactive [33P]-ATP filter binding assay
[14] = molecular target: Serine/threonine-protein kinase PAK 2 (Homo sapiens) (UniProt Q13177); assay: Inhibition of PAK2 (unknown origin) assessed as remaining enzyme activity at 10 uM by radioactive [33P]-ATP filter binding assay
[15] = molecular target: Serine/threonine-protein kinase Chk2 (Homo sapiens) (UniProt O96017); assay: Inhibition of CHK2 (unknown origin) assessed as remaining enzyme activity at 10 uM by radioactive [33P]-ATP filter binding assay; method in brief: as §1
[16] = molecular target: Tyrosine-protein kinase SYK (Homo sapiens) (UniProt P43405); assay: Inhibition of SYK (unknown origin) assessed as remaining enzyme activity at 10 uM by radioactive [33P]-ATP filter binding assay
[17] = molecular target: Dual specificity testis-specific protein kinase 1 (Homo sapiens) (UniProt Q15569); assay: Inhibition of TESK1 (unknown origin) assessed as remaining enzyme activity at 10 uM by radioactive [33P]-ATP filter binding assay
[18] = molecular target: Eukaryotic translation initiation factor 2-alpha kinase 3 (Homo sapiens) (UniProt Q9NZJ5); assay: Inhibition of EIF2AK3 (unknown origin) assessed as remaining enzyme activity at 10 uM by radioactive [33P]-ATP filter binding assay; method in brief: as §1
[19] = molecular target: Mitogen-activated protein kinase kinase kinase 11 (Homo sapiens) (UniProt Q16584); assay: Inhibition of MLK3 (unknown origin) assessed as remaining enzyme activity at 10 uM by radioactive [33P]-ATP filter binding assay
[20] = molecular target: Serine/threonine-protein kinase PAK 4 (Homo sapiens) (UniProt O96013); assay: Inhibition of PAK4 (unknown origin) assessed as remaining enzyme activity at 10 uM by radioactive [33P]-ATP filter binding assay
[21] = molecular target: Mitogen-activated protein kinase 12 (Homo sapiens) (UniProt P53778); assay: Inhibition of p38gamma (unknown origin) assessed as remaining enzyme activity at 10 uM by radioactive [33P]-ATP filter binding assay
Method in brief: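 Single-concentration screen against a 140-kinase panel. Done by the International Center for Kinase Profiling, University of Dundee, with a radioactive 33P-ATP filter-binding read-out.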

[22] = molecular target: Dual specificity tyrosine-phosphorylation-regulated kinase 3 (Homo sapiens) (UniProt O43781); assay: Inhibition of DYRK3 (unknown origin) assessed as remaining enzyme activity at 10 uM by radioactive [33P]-ATP filter binding assay; method in brief: as §1
[23] = Cytotoxicity against human HCT116 cells after 72 hrs by SRB assay; assay type: functional, cell-based; conditions: HCT-116, 72 h
Method in brief: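 Cells kept in DMEM with 10% FCS and penicillin/streptomycin at 37°C, 5% CO2. 2000–3000 cells/well were seeded, and medium was refreshed the next day. DMSO solutions were added over 2.5–40 µM with matched DMSO-only controls for 72 h. Cells were then TCA-fixed, stained with 0.4% SRB in 1% acetic acid, solubilized in 10 mM Tris pH 8 and read at 515 nm. Data were normalized to DMSO wells and expressed as mean ±SD.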

[24] = molecular target: MAP/microtubule affinity-regulating kinase 3 (Homo sapiens) (UniProt P27448); assay: Inhibition of MARK3 (unknown origin) assessed as remaining enzyme activity at 10 uM by radioactive [33P]-ATP filter binding assay
[25] = molecular target: Serine/threonine-protein kinase pim-2 (Homo sapiens) (UniProt Q9P1W9); assay: Inhibition of PIM2 (unknown origin) assessed as remaining enzyme activity at 10 uM by radioactive [33P]-ATP filter binding assay
[26] = molecular target: Ribosomal protein S6 kinase alpha-3 (Homo sapiens) (UniProt P51812); assay: Inhibition of RSK2 (unknown origin) assessed as remaining enzyme activity at 10 uM by radioactive [33P]-ATP filter binding assay
Sequence of Ribosomal protein S6 kinase alpha-3 (Homo sapiens) (P51812 whole entry): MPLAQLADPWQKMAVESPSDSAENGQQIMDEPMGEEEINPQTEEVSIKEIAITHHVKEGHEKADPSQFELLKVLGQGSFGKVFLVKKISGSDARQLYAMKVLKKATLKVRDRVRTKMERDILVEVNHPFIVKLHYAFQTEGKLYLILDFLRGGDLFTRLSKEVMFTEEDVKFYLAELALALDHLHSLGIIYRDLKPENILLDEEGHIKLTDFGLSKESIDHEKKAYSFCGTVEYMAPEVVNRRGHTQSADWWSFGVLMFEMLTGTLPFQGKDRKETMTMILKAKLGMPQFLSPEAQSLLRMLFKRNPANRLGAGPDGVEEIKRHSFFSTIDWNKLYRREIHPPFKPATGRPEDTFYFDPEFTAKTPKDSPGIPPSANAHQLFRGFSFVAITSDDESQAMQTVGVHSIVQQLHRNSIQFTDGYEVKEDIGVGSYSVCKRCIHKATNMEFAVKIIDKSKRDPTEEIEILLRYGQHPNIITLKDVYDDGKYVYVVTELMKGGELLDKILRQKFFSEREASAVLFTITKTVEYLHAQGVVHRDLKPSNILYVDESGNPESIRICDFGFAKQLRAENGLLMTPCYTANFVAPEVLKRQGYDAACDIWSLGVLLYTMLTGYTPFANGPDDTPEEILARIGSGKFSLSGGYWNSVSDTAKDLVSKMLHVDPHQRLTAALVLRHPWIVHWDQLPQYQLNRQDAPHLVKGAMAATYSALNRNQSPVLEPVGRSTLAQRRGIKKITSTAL

Sequence of Ribosomal protein S6 kinase alpha-5 (Homo sapiens) (O75582 whole entry, looked up): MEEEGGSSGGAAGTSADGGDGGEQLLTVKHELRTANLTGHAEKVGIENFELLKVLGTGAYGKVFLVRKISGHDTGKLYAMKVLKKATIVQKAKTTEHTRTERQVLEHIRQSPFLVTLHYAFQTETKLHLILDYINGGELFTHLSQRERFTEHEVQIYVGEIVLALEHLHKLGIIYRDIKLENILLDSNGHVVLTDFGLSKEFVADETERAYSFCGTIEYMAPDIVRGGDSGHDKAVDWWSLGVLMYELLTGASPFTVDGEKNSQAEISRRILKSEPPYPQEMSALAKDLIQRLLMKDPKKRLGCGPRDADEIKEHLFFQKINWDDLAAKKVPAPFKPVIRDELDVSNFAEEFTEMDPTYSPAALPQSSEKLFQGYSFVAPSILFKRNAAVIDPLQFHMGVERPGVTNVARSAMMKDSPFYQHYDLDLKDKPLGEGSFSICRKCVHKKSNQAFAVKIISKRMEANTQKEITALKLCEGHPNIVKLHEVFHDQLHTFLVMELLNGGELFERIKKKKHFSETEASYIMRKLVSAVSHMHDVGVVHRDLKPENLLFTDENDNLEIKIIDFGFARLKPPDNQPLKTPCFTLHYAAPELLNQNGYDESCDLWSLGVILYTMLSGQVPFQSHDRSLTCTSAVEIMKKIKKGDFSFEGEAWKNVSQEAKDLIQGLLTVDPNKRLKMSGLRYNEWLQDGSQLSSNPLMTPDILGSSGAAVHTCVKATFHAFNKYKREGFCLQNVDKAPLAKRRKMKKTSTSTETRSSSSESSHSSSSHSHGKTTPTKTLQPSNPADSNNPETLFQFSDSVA
Sequence of Tau-tubulin kinase 2 (Homo sapiens) (Q6IQ55 whole entry): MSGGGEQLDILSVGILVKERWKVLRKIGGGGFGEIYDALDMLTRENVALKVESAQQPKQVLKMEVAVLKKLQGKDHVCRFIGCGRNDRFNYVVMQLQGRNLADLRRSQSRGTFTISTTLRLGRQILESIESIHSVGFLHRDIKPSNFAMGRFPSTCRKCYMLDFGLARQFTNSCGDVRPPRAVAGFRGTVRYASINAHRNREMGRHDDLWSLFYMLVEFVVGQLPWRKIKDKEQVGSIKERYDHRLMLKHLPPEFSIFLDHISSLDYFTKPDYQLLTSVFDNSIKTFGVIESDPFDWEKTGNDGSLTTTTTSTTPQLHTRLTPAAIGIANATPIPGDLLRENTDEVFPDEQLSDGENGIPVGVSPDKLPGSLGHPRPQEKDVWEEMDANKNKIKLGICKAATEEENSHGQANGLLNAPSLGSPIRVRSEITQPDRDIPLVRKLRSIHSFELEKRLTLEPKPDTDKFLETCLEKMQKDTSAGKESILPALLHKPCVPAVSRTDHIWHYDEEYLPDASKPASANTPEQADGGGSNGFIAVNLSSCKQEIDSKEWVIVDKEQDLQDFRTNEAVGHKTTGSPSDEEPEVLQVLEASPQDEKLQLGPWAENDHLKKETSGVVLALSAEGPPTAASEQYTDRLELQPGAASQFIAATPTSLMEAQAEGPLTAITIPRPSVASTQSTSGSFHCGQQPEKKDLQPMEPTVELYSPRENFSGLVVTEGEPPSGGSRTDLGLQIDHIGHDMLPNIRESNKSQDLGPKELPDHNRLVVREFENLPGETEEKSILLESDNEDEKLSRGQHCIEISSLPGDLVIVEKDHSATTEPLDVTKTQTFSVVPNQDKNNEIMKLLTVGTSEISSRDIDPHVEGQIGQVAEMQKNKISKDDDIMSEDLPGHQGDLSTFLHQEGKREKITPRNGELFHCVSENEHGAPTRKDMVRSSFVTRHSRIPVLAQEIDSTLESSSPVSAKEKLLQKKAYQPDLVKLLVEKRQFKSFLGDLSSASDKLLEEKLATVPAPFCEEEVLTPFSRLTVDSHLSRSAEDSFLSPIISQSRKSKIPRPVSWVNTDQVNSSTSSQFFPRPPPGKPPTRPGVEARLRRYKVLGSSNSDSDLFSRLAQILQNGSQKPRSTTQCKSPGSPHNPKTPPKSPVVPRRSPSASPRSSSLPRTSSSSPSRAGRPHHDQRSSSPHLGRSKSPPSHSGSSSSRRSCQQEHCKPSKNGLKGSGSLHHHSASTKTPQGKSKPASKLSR
Sequence of Dual specificity tyrosine-phosphorylation-regulated kinase 3 (Homo sapiens) (O43781 whole entry): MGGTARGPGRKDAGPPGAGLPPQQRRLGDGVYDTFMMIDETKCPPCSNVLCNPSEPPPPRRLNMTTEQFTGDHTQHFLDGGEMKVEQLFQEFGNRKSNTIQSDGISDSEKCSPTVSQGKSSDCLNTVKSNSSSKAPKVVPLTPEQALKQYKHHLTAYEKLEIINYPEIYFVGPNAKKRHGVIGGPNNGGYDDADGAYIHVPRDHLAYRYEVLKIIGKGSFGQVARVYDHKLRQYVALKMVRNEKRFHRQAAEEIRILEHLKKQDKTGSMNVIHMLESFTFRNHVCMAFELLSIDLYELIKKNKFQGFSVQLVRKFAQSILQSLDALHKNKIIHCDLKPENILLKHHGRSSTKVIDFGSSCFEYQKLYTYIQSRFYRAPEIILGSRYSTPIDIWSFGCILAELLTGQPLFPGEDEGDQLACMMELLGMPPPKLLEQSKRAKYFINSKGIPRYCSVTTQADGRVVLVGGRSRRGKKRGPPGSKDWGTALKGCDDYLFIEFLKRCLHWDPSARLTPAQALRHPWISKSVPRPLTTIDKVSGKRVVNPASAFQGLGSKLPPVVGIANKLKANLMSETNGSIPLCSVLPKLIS
Sequence of Serine/threonine-protein kinase PAK 2 (Homo sapiens) (Q13177 whole entry): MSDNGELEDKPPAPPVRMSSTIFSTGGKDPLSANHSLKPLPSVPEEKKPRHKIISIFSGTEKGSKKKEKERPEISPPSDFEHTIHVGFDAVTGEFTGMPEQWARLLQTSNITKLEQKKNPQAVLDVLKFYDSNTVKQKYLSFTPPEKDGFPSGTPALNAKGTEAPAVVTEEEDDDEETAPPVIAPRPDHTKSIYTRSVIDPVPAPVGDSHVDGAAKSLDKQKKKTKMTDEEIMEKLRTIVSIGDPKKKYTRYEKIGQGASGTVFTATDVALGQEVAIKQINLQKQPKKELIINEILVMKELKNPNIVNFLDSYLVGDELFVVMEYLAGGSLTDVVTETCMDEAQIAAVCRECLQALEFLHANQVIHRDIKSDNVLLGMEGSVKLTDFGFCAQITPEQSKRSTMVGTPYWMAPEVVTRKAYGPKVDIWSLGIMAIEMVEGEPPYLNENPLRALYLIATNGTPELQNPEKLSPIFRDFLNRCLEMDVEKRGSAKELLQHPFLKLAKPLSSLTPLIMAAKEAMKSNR
Sequence of MAP/microtubule affinity-regulating kinase 3 (Homo sapiens) (P27448 whole entry, looked up): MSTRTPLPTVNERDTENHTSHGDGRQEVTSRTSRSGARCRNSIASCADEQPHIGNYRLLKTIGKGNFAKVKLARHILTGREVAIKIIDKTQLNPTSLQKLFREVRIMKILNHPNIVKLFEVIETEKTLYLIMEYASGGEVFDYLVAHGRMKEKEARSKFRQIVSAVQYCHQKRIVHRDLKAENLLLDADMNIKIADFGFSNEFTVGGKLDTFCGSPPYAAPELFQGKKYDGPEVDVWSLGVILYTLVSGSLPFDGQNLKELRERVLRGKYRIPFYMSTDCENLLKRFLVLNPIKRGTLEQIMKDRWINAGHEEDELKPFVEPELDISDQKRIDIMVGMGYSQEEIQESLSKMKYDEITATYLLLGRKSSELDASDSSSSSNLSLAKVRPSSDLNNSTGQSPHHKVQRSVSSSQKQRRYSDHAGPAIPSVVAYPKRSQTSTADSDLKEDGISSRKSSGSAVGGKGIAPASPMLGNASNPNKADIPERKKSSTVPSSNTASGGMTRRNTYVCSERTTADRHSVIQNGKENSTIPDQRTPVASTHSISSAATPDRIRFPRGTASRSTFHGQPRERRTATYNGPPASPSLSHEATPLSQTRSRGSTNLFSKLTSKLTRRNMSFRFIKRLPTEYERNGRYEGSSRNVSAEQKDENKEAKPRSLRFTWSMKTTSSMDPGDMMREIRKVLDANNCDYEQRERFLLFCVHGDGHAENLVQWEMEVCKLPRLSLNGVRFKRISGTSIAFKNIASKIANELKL
Sequence of Calcium/calmodulin-dependent protein kinase type 1 (Homo sapiens) (Q14012 whole entry, looked up): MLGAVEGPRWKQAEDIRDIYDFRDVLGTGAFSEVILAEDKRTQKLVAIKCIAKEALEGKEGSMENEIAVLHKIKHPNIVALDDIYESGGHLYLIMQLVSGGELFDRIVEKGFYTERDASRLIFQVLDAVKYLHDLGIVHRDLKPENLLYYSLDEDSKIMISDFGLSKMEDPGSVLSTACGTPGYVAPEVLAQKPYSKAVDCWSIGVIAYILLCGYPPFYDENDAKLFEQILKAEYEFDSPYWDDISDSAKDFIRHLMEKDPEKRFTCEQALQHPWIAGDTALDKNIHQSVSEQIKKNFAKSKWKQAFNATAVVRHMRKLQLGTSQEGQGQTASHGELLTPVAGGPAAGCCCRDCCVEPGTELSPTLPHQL

Cc1ccc(-c2cc(C(=O)Nc3ccnc(Cl)c3)nn2-c2ccc3ccccc3n2)cc1
Activity [1]: 113%
Activity [2]: 108%
Activity [3]: 95%
Activity [4]: 100%
Activity [5]: 128%
Activity [6]: 109%
Activity [7]: 89%
Activity [8]: 68%
Activity [9]: 96%
Activity [10]: 101%
Activity [11]: 27.8%
Activity [12]: 113%
Activity [13]: 100%
Activity [14]: 109%
Activity [15]: 94%
Activity [16]: 97%
Activity [17]: 76%
Activity [18]: 96%
Activity [19]: 76%
Activity [20]: 105%
Activity [21]: 107%
Activity [22]: 86%
IC50 [23]: 1100 nM
Activity [24]: 103%
Activity [25]: 114%
Activity [26]: 86%
